Test results reported in publication PMC5599992 (Journal of Clinical Pharmacology, 2017).
Several values for one entry are separate records, joined by “and”; a condition that tells them apart may be missing. Equal entries are not always repeated. Where two headings read alike, the source gives them in different places.

Key:
[1] = monkeys; ref data on file; cited from earlier work
CYP1A2 = settings: ref data on file; cited from earlier work
CLL/SLL [2] = assay: Exposure‐response analysis; assay type: in vivo, human
In short: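 In relapsed/refractory CLL/SLL patients from the phase 1b study, log-transformed steady-state AUC came from noncompartmental analysis. ORR (CR, CRi or PR; updated iwCLL criteria) was modeled as responder vs nonresponder by logistic regression, first univariate, then multivariate with stepwise forward/backward covariate selection. Covariates were age, BSA, sex, race, QD vs BID regimen, CLcr, bilirubin, albumin, ALT and AST.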

CLL/SLL [3] = assay: Threshold analysis; assay type: in vivo, human; settings: threshold 300 ng/mL
[4] = rats; ref data on file; cited from earlier work
[5] = Population pharmacokinetic analysis of CC‐292; assay type: in vivo, human
In short: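 Data came from healthy volunteers (50, 100 or 200 mg or placebo orally QD for 7 days; intensive sampling predose to 24 h on days 1 and 7, troughs on days 3–6) and patients (sparse cycle 1–3 samples). Plasma was assayed by LC-MS/MS (LLOQ ≤0.5 ng/mL, labeled internal standard). The NONMEM FOCE-I 2-compartment model with first-order absorption and lag used ln-transformed data and separate residual error per population. There were 1000 bootstrap runs with 5th–95th percentile CIs.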

[6] = rats; ref data on file; cited from earlier work; remark: listed apart in the source
CLL/SLL [7] = assay: Best overall response in CLL/SLL subjects, phase 1b study AVL‐292‐003; assay type: in vivo, human
CYP3A4 = settings: ref data on file; cited from earlier work
[8] = based on final population PK parameters

duration/coverage at and above the threshold concentration (CLL/SLL [3]; 375 mg BID): ~10.4 h
duration/coverage at and above the threshold concentration (CLL/SLL [3]; 750 mg QD): 6.6 h
interindividual variability for V2/F ([5]; base model): 88%
distribution rate [5, 8]: 0.11 h⁻¹
elimination rate [5, 8]: 0.85 h⁻¹
Alag1, Bootstrap Estimate (95%CI) ([5]; bootstrap N = 1000): 0.428 (0.414‐0.439) h
CL/F, Bootstrap Estimate (95%CI) ([5]; bootstrap N = 1000): 131.9 (109.0‐166.6) L/h
Effect of age on V2/F, Bootstrap Estimate (95%CI) ([5]; bootstrap N = 1000): 0.946 (0.592‐1.355)
Interindividual variability ωV2/F: ωCL/F, Bootstrap Estimate (95%CI) ([5]; bootstrap N = 1000): 0.321 (0.198‐0.461)
Interindividual variability ω^2 CL/F, Bootstrap Estimate (95%CI) ([5]; bootstrap N = 1000): 0.306 (0.202‐0.454)
Interindividual variability ω^2 V2/F, Bootstrap Estimate (95%CI) ([5]; bootstrap N = 1000): 0.750 (0.526‐1.010)
Q/F, Bootstrap Estimate (95%CI) ([5]; bootstrap N = 1000): 18.4 (15.3‐21.7) L/h
V2/F, Bootstrap Estimate (95%CI) ([5]; bootstrap N = 1000): 156.4 (130.2‐187.8) L
V3/F, Bootstrap Estimate (95%CI) ([5]; bootstrap N = 1000): 71.7 (61.4‐83.5) L
ka, Bootstrap Estimate (95%CI) ([5]; bootstrap N = 1000): 0.97 (0.86‐1.11) h^−1
Residual variability HNP, Bootstrap Estimate (95%CI) ([5]; bootstrap N = 1000, healthy normal study subjects): 0.230 (0.180‐0.288)
Residual variability Patients, Bootstrap Estimate (95%CI) ([5]; bootstrap N = 1000, patients): 0.654 (0.537‐0.708)
Vd/F ([5]; both, human, plasma, oral): 158 L
clearance ([5]; both, human, plasma, oral): 2230 mL/min
interindividual variability for V2/F ([5]; final model (age included)): 86%
Alag1, absorption lag time, Estimate ([5]; final population PK model): 0.427 h
Interindividual variability ωV2/F: ωCL/F, Estimate ([5]; final population PK model): 0.328
Interindividual variability ω^2 CL/F, Estimate ([5]; final population PK model): 0.317
Interindividual variability ω^2 V2/F, Estimate ([5]; final population PK model): 0.755
lower CL/F in female subjects compared to male subjects ([5]; final population PK model): 26%
Residual variability HNP, Estimate ([5]; final population PK model, healthy normal study subjects): 0.234
ka, first‐order absorption rate constant, Estimate ([5]; final population PK model, oral, healthy subjects and patients): 0.97 h⁻¹ and 0.974 h⁻¹
Residual variability Patients, Estimate ([5]; final population PK model, patients): 0.659
Effect of age on V2/F, Estimate ([5]; final population PK model, power exponent): 0.946
CL/F, apparent clearance, Estimate ([5]; final population PK model, typical value for male subjects): 134 L/h and 134.0 L/h
CL/F relative to Q/F (Q/F lower than CL/F) ([5]; in vivo): 7.2 fold and ~7 fold
differences in drug exposures between female and male subjects ([5]; in vivo): below 26%
Compound: C=CC(=O)Nc1cccc(Nc2nc(Nc3ccc(OCCOC)cc3)ncc2F)c1 [CC‐292]
extent of bioavailability [1]: 11%
metabolism by CYP1A2 (CYP1A2): extensively metabolized
mean ORR (CLL/SLL [2]; first quartile of average AUC): 35%
mean ORR (CLL/SLL [2]; fourth quartile of average AUC): 50.2%
CC‐292–derived radioactivity excreted in the bile [4]: ~79 % of the dose
extent of bioavailability [6]: 57%
Best overall response: Complete response (CLL/SLL [7]; 125 mg QD): 0 n (%)
Best overall response: Partial response (CLL/SLL [7]; 125 mg QD): 1 (33.3) n (%)
Best overall response: Progression disease (CLL/SLL [7]; 125 mg QD): 0 n (%)
Best overall response: Stable disease (CLL/SLL [7]; 125 mg QD): 2 (66.7) n (%)
Overall response rate (CLL/SLL [7]; 125 mg QD): 1 (33.3) n (%)
Best overall response: Complete response (CLL/SLL [7]; 250 mg QD): 0 n (%)
Best overall response: Partial response (CLL/SLL [7]; 250 mg QD): 0 n (%)
Best overall response: Progression disease (CLL/SLL [7]; 250 mg QD): 0 n (%)
Best overall response: Stable disease (CLL/SLL [7]; 250 mg QD): 1 (100) n (%)
Overall response rate (CLL/SLL [7]; 250 mg QD): 0 n (%)
Best overall response: Complete response (CLL/SLL [7]; 375 mg BID): 0 n (%)
Best overall response: Partial response (CLL/SLL [7]; 375 mg BID): 4 (66.7) n (%)
Best overall response: Progression disease (CLL/SLL [7]; 375 mg BID): 0 n (%)
Best overall response: Stable disease (CLL/SLL [7]; 375 mg BID): 2 (33.3) n (%)
Overall response rate (CLL/SLL [7]; 375 mg BID): 4 (66.7) n (%)
Best overall response: Complete response (CLL/SLL [7]; 400 mg QD): 0 n (%)
Best overall response: Partial response (CLL/SLL [7]; 400 mg QD): 1 (25.0) n (%)
Best overall response: Progression disease (CLL/SLL [7]; 400 mg QD): 0 n (%)
Best overall response: Stable disease (CLL/SLL [7]; 400 mg QD): 3 (75.0) n (%)
Overall response rate (CLL/SLL [7]; 400 mg QD): 1 (25.0) n (%)
Best overall response: Complete response (CLL/SLL [7]; 500 mg BID): 0 n (%)
Best overall response: Partial response (CLL/SLL [7]; 500 mg BID): 19 (61.3) n (%)
Best overall response: Progression disease (CLL/SLL [7]; 500 mg BID): 0 n (%)
Best overall response: Stable disease (CLL/SLL [7]; 500 mg BID): 12 (38.7) n (%)
Overall response rate (CLL/SLL [7]; 500 mg BID): 19 (61.3) n (%)
Best overall response: Complete response (CLL/SLL [7]; 625 mg QD): 0 n (%)
Best overall response: Partial response (CLL/SLL [7]; 625 mg QD): 0 n (%)
Best overall response: Progression disease (CLL/SLL [7]; 625 mg QD): 0 n (%)
Best overall response: Stable disease (CLL/SLL [7]; 625 mg QD): 1 (100) n (%)
Overall response rate (CLL/SLL [7]; 625 mg QD): 0 n (%)
Best overall response: Complete response (CLL/SLL [7]; 750 mg QD): 0 n (%)
Best overall response: Partial response (CLL/SLL [7]; 750 mg QD): 12 (41.4) n (%)
Best overall response: Progression disease (CLL/SLL [7]; 750 mg QD): 1 (3.4) n (%)
Best overall response: Stable disease (CLL/SLL [7]; 750 mg QD): 16 (55.2) n (%)
Overall response rate (CLL/SLL [7]; 750 mg QD): 12 (41.4) n (%)
Best overall response: Complete response (CLL/SLL [7]; 1000 mg QD): 0 n (%)
Best overall response: Partial response (CLL/SLL [7]; 1000 mg QD): 4 (57.1) n (%)
Best overall response: Progression disease (CLL/SLL [7]; 1000 mg QD): 0 n (%)
Best overall response: Stable disease (CLL/SLL [7]; 1000 mg QD): 3 (42.9) n (%)
Overall response rate (CLL/SLL [7]; 1000 mg QD): 4 (57.1) n (%)
Best overall response: Complete response (CLL/SLL [7]; Total, all cohorts): 0 n (%)
Best overall response: Partial response (CLL/SLL [7]; Total, all cohorts): 41 (50.0) n (%)
Best overall response: Progression disease (CLL/SLL [7]; Total, all cohorts): 1 (1.2) n (%)
Best overall response: Stable disease (CLL/SLL [7]; Total, all cohorts): 40 (48.8) n (%)
Overall response rate (CLL/SLL [7]; Total, all cohorts): 41 (50.0) n (%)
metabolism by CYP3A4 (CYP3A4): extensively metabolized
